From ChEMBL document CHEMBL5705906 (Nat Commun, 2017)
Active and inactive are the calls of the source. The rule behind the calls is not given here.

Legend:
[1] = test system: BaF3; assay: Inhibition of EGFR-C797S/T790M/L858R mutant in mouse BaF3 cells assessed as inhibition of EGFR phosphorylation at 10 to 1000 nM incubated for 6 hrs by Western blotting analysis; format: cell-based; conditions: dose 10-1000 nM
Summary of the method: (§1)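 Ba/F3 cells expressing EGFR-L858R-series mutants treated with inhibitors for 6 h. SDS lysates quantified by BCA, run on SDS-PAGE and blotted to PVDF. Probed for phospho-EGFR (Tyr1068), total EGFR and downstream phospho-proteins.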

[2] = test system: BaF3; assay: Inhibition of EGFR-C797S/T790M/L858R mutant expressed in mouse BaF3 cells assessed as inhibition of Akt phosphorylation at 10 to 1000 nM incubated for 6 hrs by Western blotting analysis; format: cell-based; conditions: dose 10-1000 nM; summary of the method: as §1
[3] = test system: BaF3; assay: Inhibition of EGFR-C797S/T790M/L858R mutant expressed in mouse BaF3 cells assessed as inhibition of ERK phosphorylation at 10 to 1000 nM incubated for 6 hrs by Western blotting analysis; format: cell-based; conditions: dose 10-1000 nM; summary of the method: as §1
[4] = test system: BaF3; assay: Inhibition of EGFR-C797S/T790M/L858R mutant in mouse BaF3 cells assessed as inhibition of S6 phosphorylation at 10 to 1000 nM incubated for 6 hrs by Western blotting analysis; format: cell-based; conditions: dose 10-1000 nM; summary of the method: as §1
[5] = test system: BaF3; assay: Inhibition of EGFR-C797S/T790M/del19 mutant in mouse BaF3 cells assessed as reduction in EGFR phosphorylation at 300 nM incubated for 6 hrs by Western blotting analysis; format: cell-based
[6] = test system: BaF3; assay: Inhibition of EGFR-C797S/T790M/del19 mutant in mouse BaF3 cells assessed as reduction in EGFR phosphorylation at 10 to 1000 nM by Western blotting analysis; format: cell-based; conditions: dose 10-1000 nM
[7] = test system: BaF3; assay: Inhibition of EGFR-C797S/T790M/del19 mutant in mouse BaF3 cells assessed as reduction in Akt phosphorylation at 10 to 1000 nM by Western blotting analysis; format: cell-based; conditions: dose 10-1000 nM
[8] = test system: BaF3; assay: Inhibition of EGFR-C797S/T790M/del19 mutant in mouse BaF3 cells assessed as reduction in ERK phosphorylation at 10 to 1000 nM by Western blotting analysis; format: cell-based; conditions: dose 10-1000 nM
[9] = test system: BaF3; assay: Inhibition of EGFR-C797S/T790M/del19 mutant in mouse BaF3 cells assessed as reduction in S6 phosphorylation at 10 to 1000 nM by Western blotting analysis; format: cell-based; conditions: dose 10-1000 nM
[10] = test system: BaF3; assay: Inhibition of EGFR-C797S/T790M/del19 mutant in mouse BaF3 cells assessed as reduction in Akt protein level at 10 to 1000 nM by Western blotting analysis; format: cell-based; conditions: dose 10-1000 nM
[11] = test system: BaF3; assay: Inhibition of EGFR-C797S/T790M/del19 mutant in mouse BaF3 cells assessed as reduction in ERK protein level at 10 to 1000 nM by Western blotting analysis; format: cell-based; conditions: dose 10-1000 nM
[12] = test system: BaF3; assay: Inhibition of EGFR-C797S/T790M/del19 mutant in mouse BaF3 cells assessed as reduction in S6 protein level at 10 to 1000 nM by Western blotting analysis; format: cell-based; conditions: dose 10-1000 nM
[13] = test system: A549; assay: Anticancer activity against KRAS-mutated human A549 cells assessed as reduction in cell viability at 1 to 10000 nM incubated for 72 hrs by CellTiter-Glo assay; format: functional, cell-based; conditions: dose 1-10000 nM
[14] = test system: NCI-H460; assay: Anticancer activity against KRAS-mutated human NCI-H460 cells assessed as reduction in cell viability at 1 to 10000 nM incubated for 72 hrs by CellTiter-Glo assay; format: functional, cell-based; conditions: dose 1-10000 nM
[15] = test system: PC-9; assay: Inhibition of EGFR T790M/del19 mutant in human PC-9 cells assessed as reduction in EGFR phosphorylation at 10 to 1000 nM by Western blotting analysis; format: cell-based; conditions: dose 10-1000 nM
[16] = test system: PC-9; assay: Inhibition of EGFR T790M/del19 mutant in human PC-9 cells assessed as reduction in Akt phosphorylation at 10 to 1000 nM by Western blotting analysis; format: cell-based; conditions: dose 10-1000 nM
[17] = test system: PC-9; assay: Inhibition of EGFR T790M/del19 mutant in human PC-9 cells assessed as reduction in ERK phosphorylation at 10 to 1000 nM by Western blotting analysis; format: cell-based; conditions: dose 10-1000 nM
[18] = test system: PC-9; assay: Inhibition of EGFR T790M/del19 mutant in human PC-9 cells assessed as reduction in S6 phosphorylation at 10 to 1000 nM by Western blotting analysis; format: cell-based; conditions: dose 10-1000 nM

COc1cc(N2CCC(N3CCN(C)CC3)CC2)ccc1Nc1ncnc(Nc2ccccc2S(=O)(=O)C(C)C)n1
inhibition [1]: inactive | inhibition [2]: inactive | inhibition [3]: inactive | inhibition [4]: inactive

Cc1cc(Nc2ncc(Cl)c(Nc3ccccc3S(=O)(=O)C(C)C)n2)c(OC(C)C)cc1C1CCNCC1
inhibition [1]: inactive | inhibition [2]: inactive | inhibition [3]: inactive | inhibition [4]: inactive

Cc1ccc(C(=O)Nc2ccc(CN3CCN(C)CC3)c(C(F)(F)F)c2)cc1C#Cc1cnc2cccnn12
inhibition [5]: inactive

CN(C)C/C=C/C(=O)Nc1cc2c(Nc3ccc(F)c(Cl)c3)ncnc2cc1O[C@H]1CCOC1 [AFATINIB]
inhibition [6]: inactive | inhibition [7]: inactive | inhibition [8]: inactive | inhibition [9]: inactive | inhibition [10]: inactive | inhibition [11]: inactive | inhibition [12]: inactive | Activity [13]: Active | Activity [14]: Active | inhibition [15]: Active | inhibition [16]: Active | inhibition [17]: Active | inhibition [18]: Active
